pIC50: −log10 of the molar value. Each block holds one compound with its values, some of them ahead of it. Activity calls are given as the source filed them. The calls are words filed in the database; no cut-off is given here.
How the values were obtained:
[1] = Inhibition of quorum sensing regulated bioluminescence in wild type Vibrio harveyi BB120 after 5 hrs by luminescence assay
Outline: (§1)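 Twofold compound dilutions in LM broth; OD600-adjusted (0.4) AB-grown overnight culture diluted 1:100 in Luria-Marine broth, 200 µl per well. Incubated 5 h at 30 °C with aeration; luminescence imaged by CCD camera. IC50 = concentration inhibiting luminescence by 50%, fitted from gradients in 2–3 independent experiments (2–3 repeats each); top concentration 1000 µM.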

Vibrio harveyi [2] = assay: Antimicrobial activity against wild type Vibrio harveyi BB120; format: functional
Outline: (§2)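 Overnight AB-medium culture, OD600 adjusted to 0.4, diluted 1:100 into Luria-Marine broth and added to twofold compound dilutions in LM broth, 200 µl per well. Incubated 5 h at 30 °C with aeration under breathable seal; growth read as OD600. GIC50 = concentration reducing OD600 by 50%, from gradients in 2–3 independent experiments, 2–3 repeats each; highest concentration tested 1000 µM.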

Salmonella typhimurium [3] = assay: Antimicrobial activity against Salmonella Typhimurium ATCC 14028 assessed as inhibition of biofilm formation after 48 hrs using crystal violet staining by microtiter plate assay; format: functional, organism-based, Salmonella enterica subsp. enterica serovar Typhimurium; details: Salmonella enterica, ATCC 14028, 48 h
Outline: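 Peg-lid biofilm assay: overnight LB culture diluted 1:100 into TSB 1/20, ca. 1×10⁶ cells added to twofold compound dilutions, 200 µl total per well. Static incubation 48 h at 16 °C; lid moved to fresh medium with compound after 24 h. IC50 from concentration gradients, 2–3 independent experiments, 2–3 repeats each.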

Salmonella typhimurium [4] = assay: Antimicrobial activity against Salmonella Typhimurium ATCC 14028 assessed as effect on planktonic growth at 10 uM after 36 hrs by microtiter plate assay; format: functional, organism-based; details: Salmonella enterica subsp. enterica serovar Typhimurium
Outline: (§3)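 Overnight LB culture diluted 1:200 in TSB 1/20; 300 µl per well; compound serial dilutions made in EtOH, 3 µl added per well in triplicate; solvent-only controls in three- or fourfold. Incubated at 16 °C for at least 36 h with continuous shaking in Bioscreen reader; OD600 read every 15 min; growth curves compared with untreated controls.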

Salmonella typhimurium [5] = assay: Antimicrobial activity against Salmonella Typhimurium ATCC 14028 assessed as effect on planktonic growth at 250 uM after 36 hrs by microtiter plate assay; format: functional, organism-based; details: Salmonella enterica subsp. enterica serovar Typhimurium; outline: as §3
Salmonella typhimurium [6] = assay: Antimicrobial activity against Salmonella Typhimurium ATCC 14028 assessed as effect on planktonic growth at 100 uM after 36 hrs by microtiter plate assay; format: functional, organism-based; details: Salmonella enterica subsp. enterica serovar Typhimurium; outline: as §3
Salmonella typhimurium [7] = assay: Antimicrobial activity against Salmonella Typhimurium ATCC 14028 assessed as effect on planktonic growth at 1 uM after 36 hrs by microtiter plate assay; format: functional, organism-based; details: Salmonella enterica subsp. enterica serovar Typhimurium; outline: as §3
CCRF-CEM = assay: Cytotoxicity against human CEM cells assessed as inhibition of cell proliferation after 3 days by coulter counter assay; format: cell-based; details: 72 h
Outline: (§4)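 Cells suspended at 300,000–500,000 cells/mL; 100 µL added to equal volume of compound dilution in 96-well plates. Incubated at 37 °C for 2 days (L1210, FM3A), 3 days (CEM) or 4 days (HeLa, OST). Cell number counted by Coulter counter; IC50 = concentration inhibiting proliferation by 50%.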

L1210 = assay: Cytotoxicity against mouse L1210 cells assessed as inhibition of cell proliferation after 2 days by coulter counter assay; format: cell-based; details: L1210, 48 h; outline: as §4
Vibrio harveyi [8] = assay: Inhibition of quorum sensing regulated bioluminescence in Vibrio harveyi BNL258 harboring hfq::Tn5lacZ mutant quorum sensing after 5 hrs by luminescence assay
Outline: (§5)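 Twofold serial dilutions in Luria-Marine broth; overnight culture (grown in AB medium) adjusted to OD600 0.4, diluted 1:100 and added 1:1 to wells (200 µl total). Incubated 5 h at 30 °C with aeration under breathable seal. Luminescence read by CCD camera, OD600 also measured. Luminescence expressed as percentage of untreated control of the same strain.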

Vibrio harveyi [9] = assay: Inhibition of quorum sensing regulated bioluminescence in Vibrio harveyi JAF483 luxO D47A linked to Kan mutant quorum sensing after 5 hrs by luminescence assay; outline: as §5
OST = assay: Cytotoxicity against human thymidine kinase deficient OST cells assessed as inhibition of cell proliferation after 4 days by coulter counter assay; format: cell-based; details: 96 h; outline: as §4
Vibrio harveyi [10] = assay: Inhibition of quorum sensing regulated bioluminescence in Vibrio harveyi JAF553 luxU H58A linked to Kan mutant quorum sensing after 5 hrs by luminescence assay; outline: as §5
FM3A = assay: Cytotoxicity against mouse FM3A cells assessed as inhibition of cell proliferation after 2 days by coulter counter assay; format: cell-based; details: 48 h; outline: as §4
HeLa = assay: Cytotoxicity against human HeLa cells assessed as inhibition of cell proliferation after 4 days by coulter counter assay; format: cell-based; details: 96 h; outline: as §4
[11] = Inhibition of quorum sensing regulated bioluminescence in wild type Vibrio harveyi BB120 at 1000 uM after 5 hrs by luminescence assay; outline: as §1
Vibrio harveyi [12] = assay: Antimicrobial activity against wild type Vibrio harveyi BB120 at 1000 uM; format: functional, organism-based; outline: as §2

pIC50 [1]: 4.72
Structure (SMILES): CCCCC1=CC(=C(Br)Br)OC1=O
GI50 (Vibrio harveyi [2]): 141 µM
pIC50 (Salmonella typhimurium [3]): 3.83

pIC50 [1]: 5.87
Structure (SMILES): CCCCC1=C(Br)/C(=C/Br)OC1=O
Activity (Salmonella typhimurium [4]): inactive
GI50 (Vibrio harveyi [2]): 65.3 µM
Activity (Salmonella typhimurium [5]): Active
pIC50 (Salmonella typhimurium [3]): 4.64
Activity (Salmonella typhimurium [6]): inactive

pIC50 [1]: 5.56
Structure (SMILES): CC(Br)C1=C(Br)C(=C(Br)Br)OC1=O (stereo unspecified)
Activity (Salmonella typhimurium [4]): inactive
GI50 (Vibrio harveyi [2]): 9.74 µM
Activity (Salmonella typhimurium [5]): inactive
pIC50 (Salmonella typhimurium [3]): 5.39
Activity (Salmonella typhimurium [6]): inactive
Activity (Salmonella typhimurium [7]): inactive

pIC50 [1]: 4.57
Structure (SMILES): CCCCCCCCCCC1=C(Br)/C(=C/Br)OC1=O
GI50 (Vibrio harveyi [2]): > 300 µM

pIC50 [1]: 6.11
Structure (SMILES): CC(Br)C1=CC(=C(Br)Br)OC1=O (stereo unspecified)
Activity (Salmonella typhimurium [4]): Active
GI50 (Vibrio harveyi [2]): 3.07 µM
Activity (Salmonella typhimurium [5]): Active
pIC50 (Salmonella typhimurium [3]): 5.93
Activity (Salmonella typhimurium [6]): Active
Activity (Salmonella typhimurium [7]): inactive

IC50 [11]: Not Active
Structure (SMILES): CCCCCCCCCCCCC1=C(Br)/C(=C/Br)OC1=O
GI50 (Vibrio harveyi [12]): inactive

pIC50 [1]: 5.94
Structure (SMILES): CCC1=C(Br)C(=C(Br)Br)OC1=O
Activity (Salmonella typhimurium [4]): inactive
GI50 (Vibrio harveyi [2]): 2.26 µM
pIC50 (Salmonella typhimurium [3]): 4.24
Activity (Salmonella typhimurium [6]): inactive

pIC50 [1]: 5.54
Structure (SMILES): O=C1C=CC(=C(Br)Br)O1
GI50 (Vibrio harveyi [2]): 25.5 µM

pIC50 [1]: 6.70
Structure (SMILES): CCCC(Br)C1=CC(=C(Br)Br)OC1=O (stereo unspecified)
Activity (Salmonella typhimurium [4]): inactive
GI50 (Vibrio harveyi [2]): 1.07 µM
Activity (Salmonella typhimurium [5]): Active
pIC50 (Salmonella typhimurium [3]): 5.88
Activity (Salmonella typhimurium [6]): Active
Activity (Salmonella typhimurium [7]): inactive

pIC50 [1]: 5.93
Structure (SMILES): CCCC(Br)C1=C(Br)/C(=C/Br)OC1=O (stereo unspecified)
Activity (Salmonella typhimurium [4]): inactive
GI50 (Vibrio harveyi [2]): 4.04 µM
Activity (Salmonella typhimurium [5]): Active
pIC50 (Salmonella typhimurium [3]): 5.24
Activity (Salmonella typhimurium [6]): Active
Activity (Salmonella typhimurium [7]): inactive

pIC50 [1]: 4.08
Structure (SMILES): CCCCCCC1=CC(=C(Br)Br)OC1=O
GI50 (Vibrio harveyi [2]): 197 µM
pIC50 (Salmonella typhimurium [3]): 3.80

pIC50 [1]: 4.84
Structure (SMILES): CCCCC1=C(Br)C(=C(Br)Br)OC1=O
GI50 (Vibrio harveyi [2]): 20.5 µM

pIC50 [1]: 4.92
Structure (SMILES): CCCCCCC1=C(Br)/C(=C/Br)OC1=O
Activity (Salmonella typhimurium [4]): inactive
GI50 (Vibrio harveyi [2]): 34 µM
Activity (Salmonella typhimurium [5]): Active
pIC50 (Salmonella typhimurium [3]): 4.97
Activity (Salmonella typhimurium [6]): inactive

The remaining lines, values behind:

Structure (SMILES): O=C1C=C/C(=C/Br)O1
pIC50 [1]: 5.39
GI50 (Vibrio harveyi [2]): 15.7 µM

Structure (SMILES): CCCCCC(Br)C1=C(Br)/C(=C/Br)OC1=O (stereo unspecified)
pIC50 [1]: 5.28
Activity (Salmonella typhimurium [4]): inactive
GI50 (Vibrio harveyi [2]): 7.27 µM
Activity (Salmonella typhimurium [5]): inactive
pIC50 (Salmonella typhimurium [3]): 5.49
Activity (Salmonella typhimurium [6]): inactive
Activity (Salmonella typhimurium [7]): inactive

Structure (SMILES): CCCCCCC1=C(Br)C(=O)OC1=O [BROMOHEXYLMALEIC ANHYDRIDE]
pIC50 [1]: 4.98
GI50 (Vibrio harveyi [2]): 208 µM
pIC50 (CCRF-CEM): 4.05
pIC50 (L1210): 3.68
Activity (Vibrio harveyi [8]): Active
Activity (Vibrio harveyi [9]): Active
Activity (Salmonella typhimurium [5]): inactive
pIC50 (Salmonella typhimurium [3]): 4.18
pIC50 (OST): 4.37
Activity (Salmonella typhimurium [6]): inactive
Activity (Vibrio harveyi [10]): Active
pIC50 (FM3A): 3.61
pIC50 (HeLa): 3.81

Structure (SMILES): CCCCCCC1=C/C(=C/Br)OC1=O
pIC50 (Salmonella typhimurium [3]): < 3.00

Structure (SMILES): CCCC(OC(C)=O)C1=C(Br)/C(=C/Br)OC1=O (stereo unspecified)
pIC50 [1]: 4.30
Activity (Salmonella typhimurium [4]): inactive
GI50 (Vibrio harveyi [2]): 147 µM
Activity (Salmonella typhimurium [5]): inactive
pIC50 (Salmonella typhimurium [3]): 3.88
Activity (Salmonella typhimurium [6]): inactive
Activity (Salmonella typhimurium [7]): inactive

Structure (SMILES): C=C1OC(=O)C(CCCCCC)=C1Br
pIC50 [1]: 5.87
Activity (Salmonella typhimurium [4]): inactive
GI50 (Vibrio harveyi [2]): 36.3 µM
pIC50 (CCRF-CEM): 5.12
pIC50 (L1210): 5.07
Activity (Vibrio harveyi [8]): Active
Activity (Vibrio harveyi [9]): Active
Activity (Salmonella typhimurium [5]): Active
pIC50 (Salmonella typhimurium [3]): 4.71
pIC50 (OST): 5.70
Activity (Salmonella typhimurium [6]): Active
Activity (Vibrio harveyi [10]): Active
pIC50 (FM3A): 4.80
pIC50 (HeLa): 4.32

Structure (SMILES): CCCCCCCCC1=C(Br)/C(=C/Br)OC1=O
pIC50 [1]: 5.47
GI50 (Vibrio harveyi [2]): 267 µM

Structure (SMILES): CCC1=C(Br)/C(=C/Br)OC1=O
pIC50 [1]: 5.03
Activity (Salmonella typhimurium [4]): inactive
GI50 (Vibrio harveyi [2]): 10.8 µM
pIC50 (CCRF-CEM): 3.68
pIC50 (L1210): 3.55
Activity (Salmonella typhimurium [5]): Active
pIC50 (Salmonella typhimurium [3]): 4.75
pIC50 (OST): 5.20
Activity (Salmonella typhimurium [6]): inactive
pIC50 (FM3A): < 3.30
pIC50 (HeLa): 4.41

Structure (SMILES): CC(=O)OC(C)C1=C(Br)C(=C(Br)Br)OC1=O (stereo unspecified)
pIC50 [1]: 5.20
Activity (Salmonella typhimurium [4]): inactive
GI50 (Vibrio harveyi [2]): 25.4 µM
Activity (Salmonella typhimurium [5]): Active
pIC50 (Salmonella typhimurium [3]): 5.14
Activity (Salmonella typhimurium [6]): inactive
Activity (Salmonella typhimurium [7]): inactive

Structure (SMILES): CCC1=CC(=C(Br)Br)OC1=O
pIC50 [1]: 3.98
Activity (Salmonella typhimurium [4]): inactive
GI50 (Vibrio harveyi [2]): 325 µM
Activity (Salmonella typhimurium [5]): inactive
pIC50 (Salmonella typhimurium [3]): 3.70
Activity (Salmonella typhimurium [6]): inactive

Structure (SMILES): CCCCCCC1=CC(=O)OC1=O
pIC50 [1]: 4.01
GI50 (Vibrio harveyi [2]): 640 µM
pIC50 (Salmonella typhimurium [3]): < 3.00

Structure (SMILES): CC(Br)C1=C(Br)/C(=C/Br)OC1=O (stereo unspecified)
pIC50 [1]: 5.20
Activity (Salmonella typhimurium [4]): inactive
GI50 (Vibrio harveyi [2]): 16.1 µM
Activity (Salmonella typhimurium [5]): Active
pIC50 (Salmonella typhimurium [3]): 5.35
Activity (Salmonella typhimurium [6]): Active
Activity (Salmonella typhimurium [7]): inactive

Structure (SMILES): CC(=O)OC(C)C1=CC(=C(Br)Br)OC1=O (stereo unspecified)
Activity (Salmonella typhimurium [4]): inactive
Activity (Salmonella typhimurium [5]): inactive
pIC50 (Salmonella typhimurium [3]): 3.79
Activity (Salmonella typhimurium [6]): inactive
Activity (Salmonella typhimurium [7]): inactive

Structure (SMILES): O=C1C=C(Br)/C(=C/Br)O1
pIC50 [1]: 5.57
GI50 (Vibrio harveyi [2]): 3.16 µM

From ChEMBL document CHEMBL1250426, “Structure-activity relationship of brominated 3-alkyl-5-methylene-2(5H)-furanones and alkylmaleic anhydrides as inhibitors of Salmonella biofilm formation and quorum sensing regulated bioluminescence in Vibrio harveyi” (Bioorg Med Chem, 2010)
